Measurements: ChEMBL document CHEMBL1124473, “Synthesis and antiproliferative effects of novel 5'-fluorinated analogues of 5'-deoxy-5'-(methylthio)adenosine” (J Med Chem, 1989)

Tests used:
[1] = system: L1210; experiment: Compound was evaluated for its ability to inhibit growth by 50% at 48 hr in L1210 murine leukemia cells; type: functional, cell-based; details: Mus musculus, L1210, 48 h
[2] = system: L5178Y; experiment: Compound was evaluated for its ability to inhibit growth by 50% at 48 hr in L5178Y murine leukemia cells; type: functional, cell-based; details: Mus musculus
[3] = system: L5178Y; experiment: Compound was evaluated for effect on polyamine pools in the L5178Y murine leukemia cell lines by the inhibition of spermine synthase at 200 uM; type: functional, Mus musculus
[4] = system: L1210; experiment: Compound was evaluated for effect on polyamine pools in the L1210 murine leukemia cell lines by the inhibition of spermine synthase at 200 uM; type: functional, Mus musculus
[5] = system: L1210; experiment: Compound was evaluated for effect on polyamine pools in the L1210 murine leukemia cell lines by the inhibition of put at 200 uM; type: functional, Mus musculus
[6] = system: L5178Y; experiment: Compound was evaluated for effect on polyamine pools in the L5178Y murine leukemia cell lines by the inhibition of spermidine synthase at 200 uM; type: functional, Mus musculus
[7] = system: L5178Y; experiment: Inhibition of growth of L5178Y murine leukemia cell line in percent of control at 200 uM; type: functional, Mus musculus; set-up: scale not given: the % may be the effect or the level left
Outline: (§1)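 Cultures in RPMI 1640 with 10% Nu Serum IV and HEPES/MOPS buffer, treated at 0 h with the listed concentration from DMSO stock diluted in serum-free medium. Cell number by electronic particle counting after 48 h, expressed as % of untreated control. Average of at least three separate experiments.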

[8] = system: L5178Y; experiment: Compound was evaluated for effect on polyamine pools in the L5178Y murine leukemia cell lines by the inhibition of put at 200 uM; type: functional, Mus musculus
[9] = molecular target: T1, S-methyl-5'-thioadenosine phosphorylase (Mus musculus, UniProt Q9CQ65); experiment: Compound was evaluated for the inhibition of mouse liver MTA phosphorylase
T1 sequence (Q9CQ65 whole entry): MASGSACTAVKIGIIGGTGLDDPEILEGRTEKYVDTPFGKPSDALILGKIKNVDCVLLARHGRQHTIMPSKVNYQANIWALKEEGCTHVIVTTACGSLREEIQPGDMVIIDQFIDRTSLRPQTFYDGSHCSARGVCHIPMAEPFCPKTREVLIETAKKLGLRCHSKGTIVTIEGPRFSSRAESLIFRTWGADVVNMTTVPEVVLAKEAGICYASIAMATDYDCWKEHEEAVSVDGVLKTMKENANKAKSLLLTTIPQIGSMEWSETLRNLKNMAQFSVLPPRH
Outline: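 Mouse liver enzyme, partially purified (acid precipitation, 65 °C heat step, DEAE-Sephacel). 0.1 mL reaction: 4 μmol potassium phosphate pH 7.4, 0.1 μmol DTT, 20 μg BSA, 50 nmol MTA, ~2 × 10^5 cpm [methyl-3H]MTA; 10 min, 37 °C. Stopped with charcoal/TCA; [3H]MTRP in supernatant counted by liquid scintillation.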

[10] = system: L1210; experiment: Inhibition of growth of L1210 murine leukemia cell line in percent of control at 200 uM; type: functional, Mus musculus; set-up: scale not given: the % may be the effect or the level left; outline: as §1
[11] = system: L1210; experiment: Compound was evaluated for effect on polyamine pools in the L1210 murine leukemia cell lines by the inhibition of spermidine synthase at 200 uM; type: functional, Mus musculus
[12] = system: L5178Y; experiment: Compound was evaluated for effect on polyamine pools in the L5178Y murine leukemia cell lines by the inhibition of put at 60 uM; type: functional, Mus musculus
[13] = system: L1210; experiment: Compound was evaluated for effect on polyamine pools in the L1210 murine leukemia cell lines by the inhibition of spermidine synthase at 600 uM; type: functional, Mus musculus
[14] = system: L1210; experiment: Compound was evaluated for effect on polyamine pools in the L1210 murine leukemia cell lines by the inhibition of spermine synthase at 600 uM; type: functional, Mus musculus
[15] = system: L1210; experiment: Inhibition of growth of L1210 murine leukemia cell line in percent of control at 600 uM; type: functional, Mus musculus; set-up: scale not given: the % may be the effect or the level left; outline: as §1
[16] = system: L1210; experiment: Compound was evaluated for effect on polyamine pools in the L1210 murine leukemia cell lines by the inhibition of put at 600 uM; type: functional, Mus musculus
[17] = system: L5178Y; experiment: Compound was evaluated for effect on polyamine pools in the L5178Y murine leukemia cell lines by the inhibition of spermidine synthase at 60 uM; type: functional, Mus musculus
[18] = system: L5178Y; experiment: Inhibition of growth of L5178Y murine leukemia cell line in percent of control at 60 uM; type: functional, Mus musculus; set-up: scale not given: the % may be the effect or the level left; outline: as §1
[19] = system: L5178Y; experiment: Compound was evaluated for effect on polyamine pools in the L5178Y murine leukemia cell lines by the inhibition of spermine synthase at 60 uM; type: functional, Mus musculus

## CSC(F)[C@H]1OC(n2cnc3c(N)ncnc32)[C@H](O)[C@@H]1O (stereo not given in full)
[1]
  IC50: 2 µM
[2]
  IC50: 0.7 µM

## Nc1ncnc2c1ncn2C1O[C@H](CI)[C@@H](O)[C@H]1O (stereo not given in full)
[1]
  IC50: 300 µM
[2]
  IC50: 2 µM

## Nc1ncnc2c1ncn2C1O[C@H](CSCF)[C@@H](O)[C@H]1O (stereo not given in full)
[3]
  Activity: 1.32 nM (10e6*cells)-1
[1]
  IC50: 300 µM
[4]
  Activity: 0.6 nM (10e6*cells)-1
[2]
  IC50: 200 µM
[5]
  Activity: 0.62 nM/10e6
[6]
  Activity: 2.47 nM (10e6*cells)-1
[7]
  Control: 45%
[8]
  Activity: 0.41 nM (10e6*cells)-1
[9]
  Ki: 3.3 µM
[10]
  Control: 67%
[11]
  Activity: 2.93 nM (10e6*cells)-1

## CSC[C@H]1O[C@@H](n2cnc3c(N)ncnc32)[C@H](O)[C@@H]1O [METHYLTHIOADENOSINE]
[12]
  Activity: 1.24 nM (10e6*cells)-1
[1]
  IC50: 600 µM
[13]
  Activity: 1.59 nM (10e6*cells)-1
[14]
  Activity: 0.2 nM (10e6*cells)-1
[15]
  Control: 53%
[2]
  IC50: 60 µM
[16]
  Activity: 3.64 nM (10e6*cells)-1
[17]
  Activity: 3.03 nM (10e6*cells)-1
[18]
  Control: 57%
[19]
  Activity: 0.47 nM (10e6*cells)-1
